From ChEMBL document CHEMBL3407477, “Synthesis and biological evaluation of compact, conformationally constrained bifunctional opioid agonist - neurokinin-1 antagonist peptidomimetics” (Eur J Med Chem, 2015)
Calls of active or inactive are those of the source.

Assays:
[1] = species: Rattus norvegicus; assay: Antinociceptive activity in Wistar rat at 0.1 nmol, it after 30 mins by tail flick test; assay type: functional
How it was run: (§1)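 Naive male Wistar rats (250-300 g) with i.t. catheters received a single i.t. injection in water for injection (5 µl plus 10 µl flush), 7 days after catheter implantation. Tail-flick latency to a light-bulb heat stimulus at two-thirds of tail length was read 30 min post-dose (timepoints up to 180 min), with a 9 s cut-off. Data are %MPE = (TL-BL)/(cut-off-BL)×100, 7-12 rats/group, ANOVA with Bonferroni.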

[2] = species: Rattus norvegicus; assay: Toxicity in Wistar rat chronic constriction injury model at 1 nmol, it measured 7 days post CCI challenge; assay type: organism-based; settings: in vivo, icv_or_intrathecal, 168 h
[3] = species: Rattus norvegicus; assay: Selectivity ratio of Ki for rat brain DOR to Ki for rat brain MOR
[4] = species: Rattus norvegicus; assay: Antiallodynic effect in Wistar rat chronic constriction injury model at 0.001 to 1 nmol, it measured 7 days post CCI challenge by Von Frey test; assay type: functional, organism-based
How it was run: (§2)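 Male Wistar rats (300-350 g) with i.t. catheters (L4-L6) had CCI made by four loose silk ligatures on the right sciatic nerve. On day 7 they received a single i.t. dose in water for injection. Mechanical allodynia was measured 30 min later with an automatic von Frey device (0.5-26 g) on the midplantar hind paw. Data are %MPE, 6-12 rats/group, ANOVA with Bonferroni.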

[5] = system: Mus musculus; assay: Antinociceptive activity in C57Bl6 mouse at 1.21 umol/kg, iv after 30 mins by tail flick test; assay type: functional, organism-based
How it was run: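 Male C57Bl6 mice (25-28 g) received a single i.v. dose dissolved in saline or water for injection. Radiant-heat tail-flick latency was measured at 5, 15, 30, 60, 120 and 180 min, with a 7 s cut-off. Data are %MPE, 6-8 mice/group.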

[6] = species: Rattus norvegicus; assay: Reduction of hyperalgesia in Wistar rat chronic constriction injury model at 1 nmol, it measured 7 days post CCI challenge by cold plate test; assay type: functional, organism-based
How it was run: (§3)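 In catheterized male Wistar rats with sciatic CCI, a single i.t. dose in water for injection was given on day 7. Thermal hyperalgesia was measured 30 min later as latency to hind-paw shake on a 5 °C cold plate. Data are %MPE, 6-12 rats/group, ANOVA with Bonferroni.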

[7] = species: Rattus norvegicus; assay: Antinociceptive activity in Wistar rat at 0.001 to 0.1 nmol, it after 30 mins to 2 hrs by tail flick test; assay type: functional, organism-based
[8] = species: Rattus norvegicus; assay: Antinociceptive activity in Wistar rat at 1 nmol, it after 30 mins by tail flick test; assay type: functional; how it was run: as §1
[9] = system: Rattus norvegicus; assay: Antiallodynic effect in it dosed Wistar rat measured 7 days post CCI challenge by Von Frey test; assay type: functional; how it was run: as §2
[10] = system: Rattus norvegicus; assay: Antiallodynic effect in Wistar rat chronic constriction injury model assessed as tolerance to neuropathic pain at 1 nmol, it qd for 6 days administered from 7 days post CCI challenge to day 13 by cold plate test; assay type: functional, organism-based
How it was run: (§4)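 CCI Wistar rats received once-daily i.t. injections (morphine 3.5 nmol, hybrids 1 nmol, in water for injection) from day 7 to day 13 after CCI. Von Frey and 5 °C cold plate tests were run 30 min after each dose. Data are %MPE and AUC, 12-16 rats/group, ANOVA with Bonferroni.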

[11] = species: Rattus norvegicus; assay: Antinociceptive activity in Wistar rat at 0.1 to 1 nmol, it after 30 mins by tail flick test; assay type: functional, organism-based; how it was run: as §1
[12] = species: Rattus norvegicus; assay: Toxicity in Wistar rat chronic constriction injury model at 9.5 nmol, it measured 7 days post CCI challenge; assay type: organism-based; settings: in vivo, icv_or_intrathecal, 168 h
[13] = species: Rattus norvegicus; assay: Antiallodynic effect in Wistar rat chronic constriction injury model at 1 nmol, it measured 7 days post CCI challenge by Von Frey test; assay type: functional; how it was run: as §2
[14] = system: Rattus norvegicus; assay: Antinociceptive activity in it dosed Wistar rat after 30 mins by tail flick test; assay type: functional; how it was run: as §1
[15] = species: Rattus norvegicus; assay: Antiallodynic effect in Wistar rat chronic constriction injury model at 0.1 to 1 nmol, it measured 7 days post CCI challenge by Von Frey test; assay type: functional, organism-based; how it was run: as §2
[16] = system: Rattus norvegicus; assay: Reduction of hyperalgesia in it dosed Wistar rat measured 7 days post CCI challenge by cold plate test; assay type: functional; how it was run: as §3
[17] = system: Rattus norvegicus; assay: Antiallodynic effect in Wistar rat chronic constriction injury model assessed as tolerance to neuropathic pain at 1 nmol, it qd for 6 days administered from 7 days post CCI challenge to day 13 by Von Frey test; assay type: functional, organism-based; how it was run: as §4
[18] = biological target: T1, Substance-P receptor (Homo sapiens, UniProt P25103); assay: Displacement of [3H]SP from human NK1 receptor expressed in CHO cells after 20 mins by liquid scintillation counting analysis; assay type: cell-based
How it was run: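 Membranes from hNK1/CHO cells (20 µg) were incubated with 0.4 nM [3H]SP and six test concentrations in duplicate. Buffer was 50 mM Tris pH 7.4 with 5 mM MgCl2, bacitracin, bestatin, captopril and PMSF, for 20 min at 25 °C. Nonspecific binding was defined with 10 µM SP. Samples were filtered on PEI-soaked GF/B, counted by scintillation, three independent experiments. Ki by Cheng-Prusoff from nonlinear-regression IC50.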

[19] = biological target: T1, Substance-P receptor; assay: Antagonist activity at human NK1 receptor expressed in CHO cells by luminescence assay in presence of SP peptide; assay type: cell-based; settings: read-out: pA2 (converted)
[20] = biological target: Delta-type opioid receptor (Rattus norvegicus, UniProt P33533); assay: Displacement of [3H]DSLET from rat brain DOR after 2 hrs
How it was run: (§5)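 Rat brain membranes were incubated 2 h at 0 °C with 0.72 nM [3H]DAMGO (MOR) or 0.78 nM [3H]DSLET (DOR). IC50 came from log-dose displacement curves.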

[21] = biological target: Mu-type opioid receptor (Rattus norvegicus, UniProt P33535); assay: Displacement of [3H]DAMGO from rat brain MOR after 2 hrs; how it was run: as §5
[22] = biological target: Mu-type opioid receptor (Cavia porcellus, UniProt P97266); assay: Activation of MOR in guinea pig ileum; assay type: tissue-based
How it was run: (§6)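 Isolated guinea pig ileum (MOR) and mouse vas deferens (DOR) bioassays. A [Leu5]enkephalin standard dose-response curve was run on each tissue preparation, and test IC50 values were normalized to it. Values are means of 3-4 experiments.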

[23] = biological target: Delta-type opioid receptor (Mus musculus, UniProt P32300); assay: Activation of DOR in mouse vas deferens; how it was run: as §6
[24] = species: Rattus norvegicus; assay: Antinociceptive activity in Wistar rat at 1 to 50 nmol, it after 30 mins by tail flick test; assay type: functional, organism-based
How it was run: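 Male Wistar rats (250-300 g), naive, with chronic i.t. catheters inserted through the atlanto-occipital membrane to L4-L6 under pentobarbital anaesthesia. Tested on day 7 after implantation. Drug in water for injection was given as a single 5 µl i.t. injection, then 10 µl flush. Tail-flick (light-bulb heat at two-thirds tail length, 9 s cut-off) was read 30 min post-dose. Values are %MPE vs baseline; 7-12 rats/group; ANOVA/Bonferroni.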

[25] = system: Rattus norvegicus; assay: Toxicity in Wistar rat assessed as death at 9.5 nmol, iv; assay type: organism-based; settings: in vivo
[26] = system: Rattus norvegicus; assay: Antinociceptive activity in Wistar rat up to 1.21 umol/kg, iv after 30 mins by tail flick test; assay type: functional, organism-based
[27] = system: Rattus norvegicus; assay: Toxicity in Wistar rat assessed as seizures at 9.5 nmol, iv; assay type: organism-based; settings: in vivo
[28] = biological target: Mu-type opioid receptor (Cavia porcellus) (UniProt P97266); assay: Partial agonist activity at MOR in guinea pig ileum; assay type: tissue-based; how it was run: as §6
[29] = biological target: Mu-type opioid receptor (Cavia porcellus) (UniProt P97266); assay: Antagonist activity at MOR in guinea pig ileum; assay type: tissue-based

T1 sequence (P25103 whole entry): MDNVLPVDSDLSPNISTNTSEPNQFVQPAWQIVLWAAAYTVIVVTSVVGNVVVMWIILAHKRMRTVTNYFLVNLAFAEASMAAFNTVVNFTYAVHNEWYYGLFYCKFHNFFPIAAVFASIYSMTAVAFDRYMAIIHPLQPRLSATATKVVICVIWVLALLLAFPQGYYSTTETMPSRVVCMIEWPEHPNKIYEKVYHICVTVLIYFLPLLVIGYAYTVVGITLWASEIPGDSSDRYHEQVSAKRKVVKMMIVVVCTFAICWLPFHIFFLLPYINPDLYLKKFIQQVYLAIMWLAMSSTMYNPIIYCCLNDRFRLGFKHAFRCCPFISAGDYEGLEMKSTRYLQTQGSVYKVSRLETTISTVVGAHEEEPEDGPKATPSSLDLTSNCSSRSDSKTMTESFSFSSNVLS
Delta-type opioid receptor (Mus musculus, UniProt P32300), sequence (P32300 whole entry): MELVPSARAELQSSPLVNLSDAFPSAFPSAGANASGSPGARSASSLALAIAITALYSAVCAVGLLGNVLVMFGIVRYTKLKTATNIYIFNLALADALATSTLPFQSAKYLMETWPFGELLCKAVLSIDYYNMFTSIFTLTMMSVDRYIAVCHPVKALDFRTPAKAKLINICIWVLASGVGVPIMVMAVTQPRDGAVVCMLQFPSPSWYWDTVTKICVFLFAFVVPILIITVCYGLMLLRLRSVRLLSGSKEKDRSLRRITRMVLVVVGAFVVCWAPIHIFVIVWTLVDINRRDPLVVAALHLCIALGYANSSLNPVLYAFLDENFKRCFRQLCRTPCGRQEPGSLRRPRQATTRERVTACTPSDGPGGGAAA
Delta-type opioid receptor (Rattus norvegicus, UniProt P33533), sequence (P33533 whole entry): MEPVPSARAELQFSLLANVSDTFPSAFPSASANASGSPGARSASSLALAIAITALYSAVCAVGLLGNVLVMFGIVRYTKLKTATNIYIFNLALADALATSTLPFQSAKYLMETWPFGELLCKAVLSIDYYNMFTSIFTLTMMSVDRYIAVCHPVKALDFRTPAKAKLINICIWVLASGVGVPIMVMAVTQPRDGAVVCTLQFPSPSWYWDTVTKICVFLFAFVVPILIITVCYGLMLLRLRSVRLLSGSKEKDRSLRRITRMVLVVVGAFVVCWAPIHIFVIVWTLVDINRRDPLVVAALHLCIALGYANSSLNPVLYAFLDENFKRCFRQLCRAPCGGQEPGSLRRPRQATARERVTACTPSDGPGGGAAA
Mu-type opioid receptor (Rattus norvegicus, UniProt P33535), sequence (P33535 whole entry): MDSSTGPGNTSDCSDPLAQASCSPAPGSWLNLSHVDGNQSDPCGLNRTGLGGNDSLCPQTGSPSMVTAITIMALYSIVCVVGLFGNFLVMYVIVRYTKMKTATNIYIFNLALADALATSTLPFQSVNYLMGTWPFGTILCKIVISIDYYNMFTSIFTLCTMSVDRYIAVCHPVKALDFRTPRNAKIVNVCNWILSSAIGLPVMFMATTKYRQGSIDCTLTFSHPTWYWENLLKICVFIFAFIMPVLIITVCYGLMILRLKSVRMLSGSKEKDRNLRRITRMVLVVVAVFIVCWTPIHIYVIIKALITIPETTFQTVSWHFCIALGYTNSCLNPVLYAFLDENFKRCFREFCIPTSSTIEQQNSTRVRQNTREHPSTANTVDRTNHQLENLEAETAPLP
Mu-type opioid receptor (Cavia porcellus), sequence (P97266 whole entry): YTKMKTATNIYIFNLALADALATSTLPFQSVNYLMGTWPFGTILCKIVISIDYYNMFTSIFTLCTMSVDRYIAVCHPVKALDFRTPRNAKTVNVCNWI
Mu-type opioid receptor (Cavia porcellus, UniProt P97266), sequence (P97266 whole entry): as above

Cc1cc(O)cc(C)c1C[C@H](N)C(=O)N[C@H](CCCNC(=N)N)C(=O)N[C@H]1Cc2ccccc2CN(CCC(N)=O)C1=O was tested, and the MPE [1] was 99.7%, the Activity [2] was “Toxic” and the Ratio Ki [3] was 12.7. For the same molecule, the Activity [4] was “Active”, the Activity [5] was “Active” and the Activity [6] was “Active”. For the same molecule, the Activity [7] was “Active”.
In the case of Cc1cc(O)cc(C)c1C[C@H](N)C(=O)N[C@H](CCCNC(=N)N)C(=O)N[C@H]1Cc2ccccc2CN(CC(=O)N(C)Cc2cc(C(F)(F)F)cc(C(F)(F)F)c2)C1=O, the MPE [8] is reported as 30%, the Activity [2] is reported as “Non-toxic” and the Ratio Ki [3] is reported as 25. For the same molecule, the ED50 [9] was 1.05 nmol, the Activity [10] was “Active” and the Activity [11] was “Active”. The Activity [12] was “Toxic”, the MPE [13] was 60% and the ED50 [14] was 1.66 nmol. The Activity [15] was “Active”, the ED50 [16] was 1.14 nmol and the Activity [6] was “Active”. For the same molecule, the Activity [17] was “Active”.
Cc1cc(O)cc(C)c1C[C@H](N)C(=O)N[C@H](CCCNC(=N)N)C(=O)N[C@H]1Cc2ccccc2CN(CCC(=O)N(C)Cc2cc(C(F)(F)F)cc(C(F)(F)F)c2)C1=O showed a Ki [18] of 59.7 nM, a Kb [19] of 912 nM and a Ki [20] of 2.14 nM. It also gave a Ratio Ki [3] of 25.3, a Ki [21] of 0.08 nM and an IC50 [22] of 11.3 nM. For the same molecule, the IC50 [23] was 6.2 nM.
In the case of CC(=O)N[C@H]1Cc2ccccc2CN(CC(=O)N(C)Cc2cc(C(F)(F)F)cc(C(F)(F)F)c2)C1=O, the Activity [24] is reported as “Active”, the Activity [25] is reported as “Toxic” and the Activity [26] is reported as “inactive”. For the same molecule, the Activity [27] was “Toxic”, the Activity [15] was “Active” and the Activity [6] was “Active”.
Molecule Cc1cc(O)cc(C)c1C[C@H](N)C(=O)N[C@H](CCCNC(=N)N)C(=O)N[C@H]1Cc2ccccc2CN(CC(=O)N(C)Cc2ccccc2)C1=O has a Ratio Ki [3] of 24.8.
For Cc1cc(O)cc(C)c1C[C@H](N)C(=O)N[C@H](CCCNC(N)=O)C(=O)N[C@H]1Cc2ccccc2CN(CCC(=O)N(C)Cc2ccccc2)C1=O, the Ki [18] was 3000 nM, the Ki [20] was 0.48 nM and the Ratio Ki [3] was 1.7. It also gave a Ki [21] of 0.28 nM, an IC50 [22] of 0.96 nM and an IC50 [23] of 0.33 nM.
For Cc1cc(O)cc(C)c1C[C@H](N)C(=O)N[C@H](CCCNC(=N)N)C(=O)N[C@H]1Cc2ccccc2CN(CCC(=O)N(Cc2ccccc2)CC(C)C)C1=O, the Ki [18] was 308 nM.
Cc1cc(O)cc(C)c1C[C@H](N)C(=O)N[C@H](CCCNC(=N)N)C(=O)N[C@H]1Cc2ccccc2CN(CC(=O)N(Cc2ccccc2)CC(C)C)C1=O was tested, and the Ki [18] was 1020 nM, the Activity [28] was “Active” and the Ke [29] was 5.91 nM. The IC50 [23] was 28.7 nM.
